HTRA1 inh – HTRA1 serine protease inhibitors, primary screen, biochemical, fluorescence polarization, HTS; Q92743; recombinant HTRA1, FP-rhodamine activity-based probe; inhibition, % at 5.96 µM; hit rate 0.5% among 340,000; in the data active = inhibition above about 36%;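 also: 0% = enzyme with DMSO and 100% = wells lacking enzyme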
ABHD4 inh – ABHD4 inhibitors, primary screen, biochemical, fluorescence polarization, mouse. purified mABHD4, FP-Rh probe fluorescence polarization. hit rate 0.54% among 370,000. inhibition, % at 8.92 µM. (Lyso)-N-acylphosphatidylethanolamine lipase (Mus musculus), Q8VD66. AID 720543, 2013;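 active = inhibition exceeding the mean over every tested compound plus 3 SD, cut at about 30% in these data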;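 also: 0% = plate median of compound wells and 100% = S159A mutant with DMSO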
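Material: mouse ABHD4 enzyme, wild type; Benchmarks: S159A mutant high control, sample median low control; Buffer or medium: HEPES pH 7.0, NaCl, Pluronic buffer; Signal: fluorescence polarization; Read-out: percent inhibition of probe binding, normalized to plate controls; Timing: pre-incubation 45 min, probe exposure 60 min, at 25 °C; Dosing: 8.92 µM, single dose.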
TCR CD3 inh – inhibitors of human TCR-CD3 interaction, primary screen, biochemical, fluorescence, TAMRA-labeled TCR probe | T-cell receptor (TCR) | inhibition, % at 9.4 µM | hit rate 0.37% among 360,000; in the data active = inhibition above about 19%;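 also: recombinant mutant TCR 2C K166C tagged with TAMRA read by polarization; 0% = receptor in buffer alone and 100% = receptor with positive control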
DAGLB inh – DAGLB lipase inhibitors, primary screen, biochemical, fluorescence, HTS; HEK293T DAGLB membrane lysate, EnzChek fluorogenic substrate; inhibition, % at 5.17 µM; hit rate 0.059% among 340,000; AID 504411, 2011; in the data active = inhibition above about 34%;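 also: 0% = enzyme with vehicle and 100% = wells lacking enzyme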
SIAE inh – human SIAE inhibitors, primary screen, biochemical, fluorescence polarization, FP-Rh probe, 1536-well HTS | Sialate O-acetylesterase (Homo sapiens), Q9HAT2 | SIAE FP-Rh probe binding | AID 1053197, 2014 | hit rate 0.69% among 370,000 | inhibition, % at 9.66 µM;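 active = inhibition above a cutoff: mean of compounds within the control limits plus 3 SD of those, cut at about 17% in these data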;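 also: 0% = plate median of compound wells and 100% = probe without SIAE protein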
SIAE inh conf – human SIAE inhibitors, retest, confirmation, biochemical, fluorescence polarization, FP-Rh probe, triplicate; shares compounds with SIAE inh; SIAE FP-Rh activity-based probe; inhibition, % at 9.66 µM; hit rate 13% among 2,300;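 active = mean inhibition of the replicates above the hit cutoff set in the primary screen, cut at about 17% in these data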;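 also: 0% = SIAE with DMSO and probe and 100% = probe without SIAE; inhibitors lower polarization as more probe stays unbound to SIAE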
Active calls of the source: *; . = no result shown. An excerpt weighted towards active compounds, which were near 1.6% of everything screened.

SMILES | HTRA1 inh | ABHD4 inh | TCR CD3 inh | DAGLB inh | SIAE inh | SIAE inh conf
CNc1c(NS(=O)(=O)c2ccc(Cl)cc2)c(=O)oc2ccccc12 | -6 | -2 | 0 | -1 | -6 | .
Cc1cc(C(N)=O)c2ccccc2n1 | -1 | -3 | -1 | 0 | 12 | .
O=C(CCCN1CCN(c2ccccc2)CC1)c1ccc(F)cc1 | 7 | -8 | -22 | 0 | -5 | .
CCC(CCC(=O)Nc1cccc([N+](=O)[O-])c1)C(=O)O (stereo not drawn) | -3 | 2 | 5 | 1 | 23* | 4
COc1ccc(C2=Nn3c(nnc3-c3ccccc3OC)SC2)cc1OCC1CC1 | -3 | 4 | 16 | -2 | 29* | 27*
COC1=C(N)C(=O)c2nc(C)ccc2C1=O | 10 | 8 | -1 | -6 | -3 | .
COC(=O)[C@]12CCCCC=C1N(Cc1ccc(OC)cc1)C(=O)[C@@H]2CC(=O)NCC12CC3CC(CC(C3)C1)C2 | . | -3 | . | . | -3 | .
CCC(C)Sc1ccc(-c2nc3ccc(C)cn3c2NCc2ccccc2)cc1OC (stereo not drawn) | 12 | . | . | -19 | . | .
COc1ccc(C=Nn2c(-c3ccc(F)cc3)n[nH]c2=S)cc1OCc1ccccc1 | . | 2 | . | . | 5 | .
Nc1ccc2nc(-c3ccc(Cl)cc3)[nH]c2c1 | 33 | 15 | -1 | 6 | 54* | 4
Cc1nn(-c2cccc(C(F)(F)F)c2)c(Cl)c1/C=N/Nc1cccc(C(=O)O)c1 | -8 | 7 | 1 | 7 | 26* | 13
Cc1ccc2c(c1)-c1c(cnn1CC(=O)NCCc1ccccc1F)CO2 | . | -1 | . | . | 3 | .
COc1ccc(C(NC(C)=O)c2ccc3cccnc3c2O)c(OC)c1 (stereo not drawn) | 27 | . | . | 3 | . | .
CCOC(=O)N/N=C/c1ccc(N(CC)CC)cc1O | 0 | 7 | -4 | 5 | 18* | -2
CCCCCCCCN1C(=O)[C@@H](CC(=O)N2CCN(C(=O)C3CC3)CC2)C[C@@]2(C(=O)OC)C1=C[C@H](C(C)(C)C)O[C@@H]2C | . | -6 | -3 | . | 3 | .
CC(C)N1CCC(C)(C(=O)Nc2ccc(-n3cccc3)cc2)C1 (stereo not drawn) | . | 1 | -7 | . | 17* | -4
COc1ccc(Nc2nc(C)nc3c2nnn3Cc2ccccc2)cc1OC | -6 | -4 | -5 | 3 | 17* | -4
COCCNC(=O)/C(C#N)=C/c1ccc(OCc2ccc(F)cc2)cc1 | -12 | -10 | 7 | -3 | -6 | .
Cc1ccc(-c2nc(Nc3ccc(O)cc3)c3ccccc3n2)cc1 | 10 | 6 | -1 | 0 | 17* | -22
Cn1c(=O)c2cc(NC(=S)NC3CC3)ccc2n1Cc1ccc(F)cc1 | . | 5 | -1 | . | 18* | 0
CN(C)c1ccc(CNCC2CCCO2)cc1 (stereo not drawn) | 3 | -3 | 2 | -1 | 18* | -2
O=[N+]([O-])c1ccc(-c2nc3ccc([N+](=O)[O-])cc3[nH]2)cc1 | -4 | -10 | 6 | 2 | 18* | 7
O=[N+]([O-])c1cccc(N/N=C/c2ccc(N3CCOCC3)cc2)c1 | 26 | 8 | -10 | 15 | 18* | 6
Nc1ccc2nc(-c3cc(Cl)c(N)c(Cl)c3)[nH]c2c1 | 32 | 22 | -11 | 2 | 24* | 13
Oc1ccc2ccc(Cl)cc2c1 | -11 | -12 | -3 | -2 | 5 | .
Cc1cc([N+](=O)[O-])nn1Cc1ccc(C(=O)N/N=C/c2ccc(O)cc2O)cc1 | 11 | 12 | 10 | 4 | 19* | 5
Cc1nccn1-c1ccc(NC(=O)[C@@H](Cc2ccccc2)NC(=O)[C@H]2O[C@@H](n3ccc(=O)[nH]c3=O)[C@H](O)[C@@H]2O)cc1 | . | -19 | 4 | . | 54* | 44*

Compound activity (PubChem BioAssay)
